Data set [1] in a line: Apparent volume of distribution in rat at 2 mg/kg, iv. On the set-up: dose 2 mg/kg, route intravenous. It is filed as ADME, organism-based. The note with it: in vivo, read-out: Vz.
Data set [2] can be described thus: Cmax in rat at 2 mg/kg, iv. The data set is classed as ADME, organism-based. On the set-up: dose 2 mg/kg, route intravenous. The note with it: in vivo.
A short description of data set [3]: AUCall in rat at 2 mg/kg, iv. It is filed as ADME, organism-based. Details: dose 2 mg/kg, route intravenous; call rule not given here. Conditions: plasma.
Data set [4] is described as follows: Solubility of the compound. It is filed as physicochemical.
Data set [5] relates to Rattus norvegicus. The data set can be described thus: Drug metabolism in rat assessed as sulfoxide metabolite formation at 2 mg/kg, iv. It is filed as ADME, organism-based. On the set-up: dose 2 mg/kg, route intravenous. Conditions: in vivo. An outline of the steps:
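Rats dosed i.v. at 2 mg/kg and plasma monitored in vivo for the sulfoxide metabolite. AUCall was also measured after 20 mg/kg oral dosing.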

Data set [6] concerns Rattus norvegicus. The data set can be described thus: AUCall in rat assessed as sulfoxide metabolite level at 20 mg/kg, po. On the set-up: dose 20 mg/kg, route oral. The data set is classed as ADME, organism-based, Plasma. Conditions: in vivo. An outline of the steps: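 Rats given the parent sulfide compound orally at 20 mg/kg, with plasma monitored for its in vivo sulfoxide metabolite; exposure to that metabolite is reported as AUCall. A separate i.v. dose of 2 mg/kg in rats was also monitored for this metabolite.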

Data set [7] is described as follows: Oral bioavailability in dog at 10 mg/kg. It is filed as ADME, organism-based, Canis lupus familiaris. The note with it: in vivo. In outline: (§1)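 Dogs dosed orally at 10 mg/kg; plasma pharmacokinetic parameters determined.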
Data set [8] can be described thus: Cmax in dog at 10 mg/kg, po. It is filed as ADME, organism-based, Canis lupus familiaris. Conditions: in vivo. On the set-up: dose 10 mg/kg, route oral. In outline:
as §1

The nature of data set [9]: Tmax in dog at 10 mg/kg, po. It is filed as ADME, organism-based, Canis lupus familiaris. On the set-up: dose 10 mg/kg, route oral. Conditions: in vivo. An outline of the steps:
as §1

A short description of data set [10]: AUCall in dog at 10 mg/kg, po. It is filed as ADME, organism-based, Canis lupus familiaris. Details: dose 10 mg/kg, route oral. Conditions: plasma.
Data set [11] can be described thus: Tmax in rat at 20 mg/kg, po. The data set is classed as ADME, organism-based. On the set-up: dose 20 mg/kg, route oral. The note with it: in vivo.
The nature of data set [12]: Cmax in rat at 20 mg/kg, po. It is filed as ADME, organism-based. Details: dose 20 mg/kg, route oral. The note with it: in vivo.
A short description of data set [13]: AUCall in rat at 20 mg/kg, po. The data set is classed as ADME, organism-based. Details: dose 20 mg/kg, route oral. The note with it: plasma.
Data set [14] can be described thus: Apparent volume of distribution in dog at 2 mg/kg, iv. It is filed as ADME, organism-based, Canis lupus familiaris. Details: dose 2 mg/kg, route intravenous. The note with it: in vivo, read-out: Vz.
Data set [15] is described as follows: Cmax in dog at 2 mg/kg, iv. It is filed as ADME, organism-based, Canis lupus familiaris. Details: dose 2 mg/kg, route intravenous. Conditions: in vivo.
Data set [16] is described as follows: AUCall in dog at 2 mg/kg, iv. The data set is classed as ADME, organism-based, Canis lupus familiaris. Details: dose 2 mg/kg, route intravenous. Conditions: plasma.
The nature of data set [17]: Oral bioavailability in rat at 20 mg/kg. It is filed as ADME, organism-based. The note with it: in vivo.

Results on 7 compounds are retold here after ChEMBL document CHEMBL2176971 (Bioorg Med Chem Lett, 2012).

Usually Cmax stands for the maximum level reached in the sampled fluid or tissue. Usually AUC stands for concentration integrated over time. The solubility is how much of the substance goes into solution per volume. Broadly, the bioavailability is the share of a dose that reaches the circulation, judged against a reference dose that is usually intravenous. Higher therefore signals much systemic uptake. The Tmax is the time from dosing to the highest level.

For the compound `COC(=O)c1ccc2c(c1)c1c(n2CCCNc2nc(OC)cc(OC)n2)CCCC1`, the Vd in data set [1] worked out at 11.3 L/kg. This compound yielded a Cmax in data set [2] of 182 ng/mL. In data set [3], the AUC came out at 521 ng·h/mL.
The like results for `COc1cc(OC)nc(NCCCn2c3c(c4cc(S(C)(=O)=O)ccc42)CCCC3)n1` were, in that order, 3.51 L/kg, 1080 ng/mL and 902 ng·h/mL.
For `CCc1cc(CC)nc(OCCCn2c3c(c4cc(-c5nc(C)no5)ccc42)CCCC3)n1` the same measures were 18.9 L/kg, 1050 ng/mL and 497 ng·h/mL.
For `Cc1noc(-c2ccc3c(c2)c2c(n3CCCS(=O)(=O)N(C)C)CCCC2)n1` the same measures were 3.96 L/kg, 1240 ng/mL and 520 ng·h/mL.
On to `Cc1noc(-c2ccc3c(c2)c2c(n3CCCOc3cc(F)cc(F)c3)CCCC2)n1`, for which the Vd in [1] was 22.1 L/kg. For the same compound, the peak level in data set [2] (Cmax) was 821 ng/mL. Also, the AUC in data set [3] stood at 404 ng·h/mL.
In data set [4], `Cc1noc(-c2ccc3c(c2)c2c(n3CCCSc3cc(F)cc(F)c3)CCCC2)n1` gave a solubility above 1000 µg/mL. Further, in the data set on Rattus norvegicus [5], the Drug metabolism result is given as “Not Active”. Also, the AUC stood at 143 ng·h/mL with Rattus norvegicus [6]; 2010 ng·h/mL in [10]; 4230 ng·h/mL in data set [13]; 1750 ng·h/mL in data set [16]; 1180 ng·h/mL in data set [3]. For the same compound, in [7], the bioavailability was found to be 34%. Besides, the Cmax is 625 ng/mL in data set [8], 955 ng/mL in data set [12], 3880 ng/mL in data set [15] and 2990 ng/mL in data set [2]. The Tmax was determined as 2 h in data set [9] and 2.33 h in data set [11]. Also, the Vd in data set [14] was 1.8 L/kg; in data set [1], 3.64 L/kg.
The compound `Cc1noc(-c2ccc3c(c2)c2c(n3CC(F)COc3cc(F)cc(F)c3)CCCC2)n1` (stereo not drawn) yielded a bioavailability in data set [17] of 38%. Moreover, the time of peak concentration (Tmax) in data set [11] turned out to be 2.67 h. The Cmax was determined as 747 ng/mL in data set [12] and 1710 ng/mL in [2]. Also, the AUC is 3140 ng·h/mL in data set [13] and 691 ng·h/mL in [3]. Also, the Vd in [1] amounted to 5.52 L/kg.
